# Measurements as given in PubChem BioAssay AID624062 (Broad Institute, 2012).
# Inconclusive results are not listed.
# Test system: S. cerevisiae W303 JC-1 mitochondrial potential, flow cytometry
# Assay: mitochondrial membrane depolarization in S. cerevisiae, mechanism study for antifungal respiration inhibitor project, flow cytometry, single point, powder samples (AID 624062)
# Conditions: active compounds read high
# Method in brief: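 System: Saccharomyces cerevisiae strain W303-1a, whole yeast cells; Amount: yeast culture diluted to OD600 of 0.1; Medium: SD-CSM growth medium containing 2% glucose; Also added: JC-1 dye at 1 µg/mL; Times: 4 h compound treatment at 30 °C; Signal: flow cytometry of JC-1 red and green emission.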
smiles,measurement,value
CCOC(=O)N1C(=O)C2(CCCCC2)N(c2ccc(C)cc2)C1=S,mitochondrial depolarization score,18.6
